≈ marks a conversion by molar mass, not a printed value.
Tests used:
[1] = target: T1, Cell division inhibitor SulA (Escherichia coli K-12) (UniProt P0AFZ5); assay: Inhibition of Escherichia coli K-12 DNA sulA expressed in Escherichia coli DC2 assessed as compound concentration required for => 4-fold induction of luxCDABE operon by reported gene assay
T1 sequence (whole entry): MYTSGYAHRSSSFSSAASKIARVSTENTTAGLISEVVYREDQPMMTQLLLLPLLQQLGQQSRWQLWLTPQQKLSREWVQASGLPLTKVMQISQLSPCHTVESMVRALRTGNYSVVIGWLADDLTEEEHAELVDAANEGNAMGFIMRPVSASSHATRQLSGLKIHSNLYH
Method in brief: (§1)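 E. coli DC2 carrying a gyrA or sulA promoter–luxCDABE (Photorhabdus) fusion plasmid. Grown overnight at 37°C in LB with 2 μg/ml tetracycline, then diluted 1:100 in LB without tetracycline and precultured 1.5 h at 37°C. Compounds were added from DMSO stocks to 1% final DMSO and incubated 5 h at 37°C. Bioluminescence was divided by A595, and induction factor is the treated/untreated ratio. The value is the lowest test concentration giving ≥4-fold induction.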

Escherichia coli [2] = assay: Antibacterial activity against Escherichia coli ATCC 25922 by broth microdilution method; assay type: functional
DNA gyrase subunit B = DNA gyrase subunit B (Escherichia coli, UniProt P0AES6); assay: Inhibition of Escherichia coli JM109 DNA gyrase subunit B assessed as ATP hydrolysis by ATPase assay
Escherichia coli [3] = assay: Antibacterial activity against Escherichia coli UB1005 by broth microdilution method; assay type: functional
Staphylococcus aureus [4] = assay: Antibacterial activity against Staphylococcus aureus ATCC 29213 by broth microdilution method; assay type: functional
Pseudomonas aeruginosa [5] = assay: Antibacterial activity against Pseudomonas aeruginosa K799/WT by broth microdilution method; assay type: functional
Streptococcus pneumoniae [6] = assay: Antibacterial activity against Streptococcus pneumoniae SL336-T by broth microdilution method; assay type: functional
[7] = target: DNA gyrase (Escherichia coli); assay: Inhibition of Escherichia coli JM109 DNA gyrase assessed as DNA triple helix formation by supercoiling assay
Pseudomonas aeruginosa [8] = assay: Antibacterial activity against Pseudomonas aeruginosa K799/61 by broth microdilution method; assay type: functional
Escherichia coli [9] = assay: Antibacterial activity against Escherichia coli DC2 by broth microdilution method; assay type: functional
Klebsiella pneumoniae = assay: Antibacterial activity against Klebsiella pneumoniae ATCC 27736 by broth microdilution method; assay type: functional
Streptococcus pneumoniae [10] = assay: Antibacterial activity against Streptococcus pneumoniae ATCC 49619 by broth microdilution method; assay type: functional
Enterococcus faecalis = assay: Antibacterial activity against Enterococcus faecalis ATCC 29212 by broth microdilution method; assay type: functional
Streptococcus pneumoniae [11] = assay: Antibacterial activity against Streptococcus pneumoniae TUPELO by broth microdilution method; assay type: functional
Pseudomonas aeruginosa [12] = assay: Antibacterial activity against Pseudomonas aeruginosa ATCC 27853 by broth microdilution method; assay type: functional
Staphylococcus aureus [13] = assay: Antibacterial activity against Staphylococcus aureus 80CR5 by broth microdilution method; assay type: functional
[14] = target: DNA gyrase subunit A (Escherichia coli K-12) (UniProt P0AES4); assay: Inhibition of Escherichia coli K-12 DNA gyrase A expressed in Escherichia coli DC2 assessed as compound concentration required for => 4-fold induction of luxCDABE operon by reported gene assay; method in brief: as §1
Staphylococcus aureus [15] = assay: Antibacterial activity against Staphylococcus aureus ATCC 43300 by broth microdilution method; assay type: functional
Enterococcus faecium = assay: Antibacterial activity against Enterococcus faecium ATCC 19434 by broth microdilution method; assay type: functional

SMILES | Activity [1] [µM] | MIC (Escherichia coli [2]) [µg/mL] | IC50 (DNA gyrase subunit B) [nM] | MIC (Escherichia coli [3]) [µg/mL] | MIC (Staphylococcus aureus [4]) [µg/mL] | MIC (Pseudomonas aeruginosa [5]) [µg/mL] | MIC (Streptococcus pneumoniae [6]) [µg/mL] | IC50 [7] [nM] | MIC (Pseudomonas aeruginosa [8]) [µg/mL] | MIC (Escherichia coli [9]) [µg/mL] | MIC (Klebsiella pneumoniae) [µg/mL] | MIC (Streptococcus pneumoniae [10]) [µg/mL] | MIC (Enterococcus faecalis) [µg/mL] | MIC (Streptococcus pneumoniae [11]) [µg/mL] | MIC (Pseudomonas aeruginosa [12]) [µg/mL] | MIC (Staphylococcus aureus [13]) [µg/mL] | Activity [14] [µM] | MIC (Staphylococcus aureus [15]) [µg/mL] | MIC (Enterococcus faecium) [µg/mL]
CO[C@@H]1[C@@H](OC(=O)c2ccc(C)[nH]2)[C@@H](O)[C@H](Oc2ccc3c(O)c(NC(=O)c4ccc(O)c(NC(=O)C(C)C)c4)c(=O)oc3c2Cl)OC1(C)C | 3.1 | > 32 | 73 | > 32 | 2 (≈ 2.8 µM) | > 32 | 8 (≈ 11.2 µM) | 41 | 1 (≈ 1.4 µM) | 16 (≈ 22.4 µM) | > 32 | 4 (≈ 5.6 µM) | 32 (≈ 44.8 µM) | 16 (≈ 22.4 µM) | > 32 | > 32 | 3.1 | 4 (≈ 5.6 µM) | > 32
CO[C@@H]1[C@@H](OC(N)=O)[C@@H](O)[C@H](Oc2ccc3c(O)c(NC(=O)c4ccc(O)c(CC=C(C)C)c4)c(=O)oc3c2C)OC1(C)C [NOVOBIOCIN] | 6.3 | > 32 |  | > 32 | 0.25 (≈ 0.408 µM) | > 32 | 2 (≈ 3.26 µM) |  | 1 (≈ 1.63 µM) | 4 (≈ 6.53 µM) | > 32 | 1 (≈ 1.63 µM) | > 32 | 2 (≈ 3.26 µM) | > 32 | > 32 | 3.1 | 0.25 (≈ 0.408 µM) | > 32
CO[C@@H]1[C@@H](OC(=O)c2ccc(C)[nH]2)[C@@H](O)[C@H](Oc2ccc3c(O)c(NC(=O)c4ccc(O)c(CC=C(C)C)c4)c(=O)oc3c2Cl)OC1(C)C [CHLOROBIOCIN] | < 1 | 32 (≈ 45.9 µM) |  | > 32 | ≤ 0.06 | 16 (≈ 23 µM) | 1 (≈ 1.43 µM) |  | ≤ 0.06 | 2 (≈ 2.87 µM) | 16 (≈ 23 µM) | 0.25 (≈ 0.359 µM) | 4 (≈ 5.74 µM) | 1 (≈ 1.43 µM) | 8 (≈ 11.5 µM) | 4 (≈ 5.74 µM) | 1.6 | ≤ 0.06 | > 32

Next, values leading:

Activity [1] [µM] | MIC (Escherichia coli [2]) [µg/mL] | IC50 (DNA gyrase subunit B) [nM] | MIC (Escherichia coli [3]) [µg/mL] | MIC (Staphylococcus aureus [4]) [µg/mL] | MIC (Pseudomonas aeruginosa [5]) [µg/mL] | MIC (Streptococcus pneumoniae [6]) [µg/mL] | IC50 [7] [nM] | MIC (Pseudomonas aeruginosa [8]) [µg/mL] | MIC (Escherichia coli [9]) [µg/mL] | MIC (Klebsiella pneumoniae) [µg/mL] | MIC (Streptococcus pneumoniae [10]) [µg/mL] | MIC (Enterococcus faecalis) [µg/mL] | MIC (Streptococcus pneumoniae [11]) [µg/mL] | MIC (Pseudomonas aeruginosa [12]) [µg/mL] | MIC (Staphylococcus aureus [13]) [µg/mL] | Activity [14] [µM] | MIC (Staphylococcus aureus [15]) [µg/mL] | MIC (Enterococcus faecium) [µg/mL] | SMILES
50 | > 32 | 152 | > 32 | 1 (≈ 1.61 µM) | > 32 | 4 (≈ 6.43 µM) | 44 | 4 (≈ 6.43 µM) | > 32 | > 32 | 4 (≈ 6.43 µM) | 8 (≈ 12.9 µM) | 4 (≈ 6.43 µM) | > 32 | > 32 | 25 | 1 (≈ 1.61 µM) | > 32 | CO[C@@H]1[C@@H](OC(=O)c2ccc(C)[nH]2)[C@@H](O)[C@H](Oc2ccc3c(O)c(NC(=O)c4ccc(N)c(C)c4)c(=O)oc3c2C)OC1(C)C
12.5 | > 32 | 84 | > 32 | 0.125 (≈ 0.19 µM) | > 32 | 4 (≈ 6.07 µM) | 20 | 2 (≈ 3.03 µM) | 8 (≈ 12.1 µM) | > 32 | 2 (≈ 3.03 µM) | 32 (≈ 48.6 µM) | 16 (≈ 24.3 µM) | > 32 | 32 (≈ 48.6 µM) | 3.1 | 0.25 (≈ 0.379 µM) | > 32 | CO[C@@H]1[C@@H](OC(=O)c2ccc(C)[nH]2)[C@@H](O)[C@H](Oc2ccc3c(O)c(NC(=O)c4ccc(SC)cc4)c(=O)oc3c2Cl)OC1(C)C
6.3 | > 32 | 122 | > 32 | 1 (≈ 1.52 µM) | > 32 | 4 (≈ 6.07 µM) | 22 | 1 (≈ 1.52 µM) | 32 (≈ 48.6 µM) | > 32 | 2 (≈ 3.03 µM) | 16 (≈ 24.3 µM) | 8 (≈ 12.1 µM) | > 32 | 32 (≈ 48.6 µM) | 25 | 1 (≈ 1.52 µM) | > 32 | COc1cc(C(=O)Nc2c(O)c3ccc(O[C@@H]4OC(C)(C)[C@H](OC)[C@@H](OC(=O)c5ccc(C)[nH]5)[C@H]4O)c(Cl)c3oc2=O)ccc1O
6.3 | > 32 | 65 | > 32 | 0.125 (≈ 0.19 µM) | > 32 | 8 (≈ 12.2 µM) | 17 | 1 (≈ 1.52 µM) | 16 (≈ 24.4 µM) | > 32 | 4 (≈ 6.09 µM) | 16 (≈ 24.4 µM) | 8 (≈ 12.2 µM) | > 32 | 32 (≈ 48.7 µM) | 13 | 0.25 (≈ 0.38 µM) | > 32 | CO[C@@H]1[C@@H](OC(=O)c2ccc(C)[nH]2)[C@@H](O)[C@H](Oc2ccc3c(O)c(NC(=O)c4cc(C)c(O)c(C)c4)c(=O)oc3c2Cl)OC1(C)C

— ChEMBL document CHEMBL1275417, “Biological activities of novel gyrase inhibitors of the aminocoumarin class” (Antimicrob Agents Chemother, 2008)
